Reference: ChEMBL document CHEMBL1955718, “Discovery of new orally effective analgesic and anti-inflammatory hybrid furoxanyl N-acylhydrazone derivatives” (Bioorg Med Chem, 2012)
Calls of active or inactive are those of the source.

Key:
[1] = Induction of NO release in 0.1 M Tris-HCl and 0.1 mM DTPA at pH 7.4 measured for 20 mins in presence of cysteine; assay type: physicochemical; conditions: buffer, pH 7.4, 20 min
Method in brief: (§1)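 Electrochemical NO detection with an ISO-NOP sensor. Compounds in DMSO added to 0.1 M Tris-HCl, 0.1 mM DTPA at pH 7.4 or 8.3. Cysteine (300 or 100 µM) added and NO recorded for 20 min at 25 or 37 °C; compound:Cys ratio 1:1 at 25 °C, with 3:1 and 37 °C runs also made.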

HT-29 [2] = assay: Inhibition of TNF-alpha-induced NFkappaB activation expressed in human HT-29 cells coexpressing hrGFP at 50 uM after 24 hrs by propidium iodide staining-based flow cytometric analysis relative to control; assay type: cell-based
Method in brief: (§2)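 HT-29 cells stably expressing NF-κB-driven hrGFP given compound (DMSO <0.5%) for 2 h at the maximum non-cytotoxic concentration, then TNF-α at 3 ng/mL final for 18–24 h. Cells trypsinised and stained with propidium iodide; 5000 events gated on FSC/SSC. The %GFP-positive among PI-excluding live cells is normalised to TNF-α/DMSO control, ± SD.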

[3] = Induction of NO release in 0.1 M Tris-HCl and 0.1 mM DTPA at pH 8.3 measured for 20 mins in presence of cysteine; assay type: physicochemical; conditions: buffer, pH 8.3, 20 min; method in brief: as §1
HT-29 [4] = assay: Inhibition of NF-kappaB activation expressed in human HT-29 cells assessed as inhibition of TNFalpha-stimulated IL8 release at 50 uM after 24 hrs by flow cytometric analysis relative to control; assay type: cell-based
Method in brief: (§3)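 Reporter HT-29-NF-κB-hrGFP cells pretreated 2 h with compound (DMSO <0.5%) at the highest concentration with 100% survival, then stimulated with TNF-α (3 ng/mL final) for 18–24 h at 37 °C. IL-8 in clarified supernatant measured by flow cytometric bead assay (500 events). Expressed as % of TNF-α/DMSO control ± SD; thalidomide as reference.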

Mus musculus = assay: Analgesic activity in albino mouse assessed as inhibition of acetic acid-induced abdominal constriction at 100 umol/kg, po administered 1 hr before acetic acid challenge measured after 30 mins relative to control; assay type: functional; conditions: Abdomen
Method in brief: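 Albino mice of both sexes (18–23 g) were dosed orally as a suspension in 5% arabic gum in saline, with vehicle controls. After 1 h they received 0.6% acetic acid ip (0.1 mL/10 g). Constrictions were counted for 20 min starting 10 min after injection. Data are % inhibition vs vehicle, mean ± SEM, Student t-test.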

[5] = Cytotoxicity against human HT-29 cells expressing NF-kappaB-hrGFP assessed as highest non-cytotoxic dose for 100% cell survival after 24 hrs by MTT assay; assay type: cell-based; conditions: read-out: Activity
Method in brief: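 HT-29 cells stably carrying pNF-κB-hrGFP, seeded at 0.5 × 10^6/mL in DMEM with 10% FBS, grown 24 h at 37 °C, 5% CO2. Compounds added in DMSO (<0.5% v/v final) at 12.5–400 µM for 24 h. Viability by MTT reduction (2 h), formazan dissolved in DMSO/glycine buffer, read at 560 nm.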

Rattus norvegicus [6] = assay: Antihyperalgesic activity against carrageenan-induced thermal hyperalgesia in Wistar rat assessed as latency of withdrawal response at 100 umol/kg, po administered 1 hr before carrageenan challenge measured after 30 to 240 mins by hot plate test; assay type: functional, organism-based
Method in brief: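 Wistar rats of both sexes (150–200 g) dosed orally at 100 µmol/kg as suspension in 5% arabic gum in saline, vehicle controls. After 1 h, 1% carrageenan (1 mg/paw) or saline injected subplantar. Left hind paw withdrawal latency on hot plate at 51 ± 0.1 °C read at 0–240 min, 20 s cut-off. Δ latency = time-0 latency minus later latency; mean ± SEM, n = 8–10; Student t-test.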

HT-29 [7] = assay: Pro-inflammatory activity in NFkappaB-GFP transfected human HT-29 cells at 25 to 400 uM after 24 hrs by propidium iodide staining-based flow cytometric analysis; assay type: ADME, cell-based; conditions: ht-29, 24 h
Method in brief: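 Reporter HT-29-NF-κB-hrGFP cells given compound alone, without TNF-α, for 18–24 h at 37 °C after the same 2 h pre-incubation. GFP-positive live (propidium iodide-excluding) cells counted by flow cytometry; IL-8 in supernatant measured by bead-based flow cytometry.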

Glycine max [8] = assay: Inhibition of soybean lipoxygenase using arachidonic acid as substrate at 50 uM
Method in brief: (§4)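 Soybean 15-lipoxygenase kit assay, arachidonic acid substrate, H2O2 as lipoxygenating agent in 0.1 M Tris-HCl pH 7.4. Single-point screen at 50 µM. IC50 found by varying concentration over 10–100 µM. Quercetin at 4 µM as positive control; duplicate means; Student t-test.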

Rattus norvegicus [9] = assay: Antiinflammatory activity in albino rat assessed as inhibition of carrageenan-induced paw edema at 100 umol/kg, po administered 1 hr before carrageenan challenge measured after 3 hrs by plethysmometric analysis relative to control; assay type: functional
Method in brief: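 Albino rats of both sexes (150–200 g) were dosed orally as a suspension in 1% Tween 80 in saline, with vehicle controls. After 1 h, 0.1 mL 1% carrageenan or saline was injected subplantar. Paw volume was read by glass plethysmometer at 3 h. Edema = carrageenan-paw minus saline-paw volume; % inhibition vs vehicle; Student t-test.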

[10] = Cytotoxicity against mouse […] cells after 48 hrs by MTT assay; assay type: cell-based
Method in brief: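 J774 macrophages in DMEM (4 mM L-glutamine, 10% heat-inactivated FBS) were seeded at 1 × 10^5 cells/well and grown for 48 h at 37 °C, 5% CO2. They were then exposed to compounds at 25–400 µM for 48 h. MTT (0.1 mg/mL final) was added for 3 h, formazan was dissolved in DMSO/glycine buffer pH 10.5, and absorbance was read at 560 nm to give an IC50.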

Glycine max [11] = assay: Inhibition of soybean lipoxygenase using arachidonic acid as substrate at 4 uM
Method in brief: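 Soybean lipoxygenase-15 screening kit with arachidonic acid as substrate and H2O2 as lipoxygenating agent in 0.1 M Tris-HCl, pH 7.4. Values are % inhibition, means of duplicate determinations, Student t-test.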

[12] = Solubility of the compound in soybean lipoxygenase assay buffer at pH 7.4 at >50 uM; assay type: physicochemical
HT-29 [13] = assay: Inhibition of TNFalpha-induced NF-kappaB activation expressed in human HT-29 cells coexpressing hrGFP at 100 uM after 24 hrs by propidium iodide staining-based flow cytometric analysis relative to control; assay type: cell-based; method in brief: as §2
HT-29 [14] = assay: Inhibition of NF-kappaB activation expressed in human HT-29 cells assessed as inhibition of TNFalpha-stimulated IL8 release at 100 uM after 24 hrs by flow cytometric analysis relative to control; assay type: cell-based; method in brief: as §3
HT-29 [15] = assay: Inhibition of TNFalpha-induced NF-kappaB activation expressed in human HT-29 cells coexpressing hrGFP at 400 uM after 24 hrs by propidium iodide staining-based flow cytometric analysis relative to control; assay type: cell-based; method in brief: as §2
HT-29 [16] = assay: Inhibition of NF-kappaB activation expressed in human HT-29 cells assessed as inhibition of TNFalpha-stimulated IL8 release at 400 uM after 24 hrs by flow cytometric analysis relative to control; assay type: cell-based; method in brief: as §3
HT-29 [17] = assay: Inhibition of NF-kappaB activation expressed in human HT-29 cells assessed as inhibition of TNFalpha-stimulated IL8 release at 200 uM after 24 hrs by flow cytometric analysis relative to control; assay type: cell-based; method in brief: as §3
HT-29 [18] = assay: Inhibition of TNFalpha-induced NF-kappaB activation expressed in human HT-29 cells coexpressing hrGFP at 200 uM after 24 hrs by propidium iodide staining-based flow cytometric analysis relative to control; assay type: cell-based; method in brief: as §2
[19] = Inhibition of soybean lipoxygenase using arachidonic acid as substrate; parameters: species or system Glycine max; method in brief: as §4
HT-29 [20] = assay: Inhibition of TNF-alpha-induced NFkappaB activation expressed in human HT-29 cells coexpressing hrGFP at 25 uM after 24 hrs by propidium iodide staining-based flow cytometric analysis relative to control; assay type: cell-based; method in brief: as §2
HT-29 [21] = assay: Inhibition of NF-kappaB activation expressed in human HT-29 cells assessed as inhibition of TNFalpha-stimulated IL8 release at 25 uM after 24 hrs by flow cytometric analysis relative to control; assay type: cell-based; method in brief: as §3

| Compound | MNTC at 24 h [5] | Activity (HT-29 [7]) | inhibition (Glycine max [8]) | IC50 [10] | solubility [12] | NF-kappaB activity (% of TNF-alpha control) (HT-29 [13]) | inhibition (HT-29 [14]) | other results |
| --- | --- | --- | --- | --- | --- | --- | --- | --- |
| O=C(N/N=C/c1ccc2no[n+]([O-])c2c1)c1cccnc1 | 50 µM | Non-toxic | 0% | 31 µM | – | – | – | Activity [1]: 0 nM/min; NF-kappaB activation (% of TNF-alpha control) (HT-29 [2]): 66%; Activity [3]: 0.64 nM/min; inhibition (HT-29 [4]): 29%; inhibition in vivo at 100 µmol/kg (Mus musculus): 35%; Activity (Rattus norvegicus [6]): inactive; inhibition in vivo at 100 µmol/kg (Rattus norvegicus [9]): 0% |
| O=c1c(O)c(-c2ccc(O)c(O)c2)oc2cc(O)cc(O)c12 | – | – | – | – | – | – | – | inhibition (Glycine max [11]): 35% |
| Cc1[nH]cnc1C(=O)N/N=C/c1no[n+]([O-])c1C | 100 µM | Non-toxic | 27% | > 400 µM | Insoluble | 126% | 103% | – |
| Cc1c(/C=N/NC(=O)c2cccnc2)no[n+]1[O-] (mixture of isomers) | 100 µM | Non-toxic | 22% | > 400 µM | Insoluble | 112% | 105% | – |
| O=C1CCC(N2C(=O)c3ccccc3C2=O)C(=O)N1 (configuration not stated) [THALIDOMIDE] | 100 µM | Non-toxic | – | > 400 µM | – | 126% | 63% | NF-kappaB activity (GFP-positive cells), % of TNF-alpha control (HT-29 [15]): 116%; inhibition (HT-29 [16]): 57%; inhibition (HT-29 [17]): 77%; inhibition (HT-29 [18]): 114% |
| O=C(N/N=C/c1c(-c2ccccc2)no[n+]1[O-])c1cccnc1 | 25 µM | Non-toxic | 14% | 195 µM | – | – | – | IC50 [19]: > 100 µM; inhibition (HT-29 [20]): 114%; inhibition (HT-29 [21]): 138% |
